Laboratory results: ChEMBL document CHEMBL2010780, “Pyridine Carboxamides: Potent Palm Site Inhibitors of HCV NS5B Polymerase” (ACS Med Chem Lett, 2010)
The source made the active and inactive calls. The calls are words filed in the database; no cut-off is given here.

What was measured:
[1] = Inhibition of Hepatitis C virus genotype 1b Con1 NS5B Cdelta21 polymerase assessed as incorporation of [33P]-CTP into heteropolymer RNA template after 2 hrs; design: species or system Hepacivirus hominis; conditions: Con1, 2 h
Method in brief: (§1)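 Each value is the mean of duplicate experiments run on two separate weighings of compound.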

Hepatitis C virus [2] = experiment: Antiviral activity against Hepatitis C virus genotype 1b Con1 infected in human HuH7 cells assessed as inhibition of viral RNA replication after 3 by real time PCR analysis; assay type: functional, organism-based, Hepacivirus hominis, Huh-7; conditions: Hepatitis C virus, Con1, Huh-7; read-out: EC50; method in brief: as §1
[3] = Cytotoxicity against human HuH7 cells after 3 days by MTS assay; assay type: cell-based, Huh-7; method in brief: as §1
[4] = Ratio of CC50 for human HuH7 cells to EC50 for Hepatitis C virus genotype 1b Con1; design: species or system Huh-7
Hepatitis C virus [5] = experiment: Ratio of IC50 for Hepatitis C virus genotype 1b Con1 NS5B Cdelta21 polymerase palm site 2 C316N mutant to IC50 for Hepatitis C virus genotype 1b Con1 NS5B Cdelta21 polymerase; design: species or system Hepacivirus hominis
Hepatitis C virus [6] = experiment: Ratio of IC50 for Hepatitis C virus genotype 1b Con1 NS5B Cdelta21 polymerase palm site 2 C316Y mutant to IC50 for Hepatitis C virus genotype 1b Con1 NS5B Cdelta21 polymerase; design: species or system Hepacivirus hominis
Hepatitis C virus [7] = experiment: Ratio of IC50 for Hepatitis C virus genotype 1b Con1 NS5B Cdelta21 polymerase palm site 1 M414T mutant to IC50 for Hepatitis C virus genotype 1b Con1 NS5B Cdelta21 polymerase; design: species or system Hepacivirus hominis
Hepatitis C virus [8] = experiment: Ratio of IC50 for Hepatitis C virus genotype 1b Con1 NS5B Cdelta21 polymerase palm site 1 G554D mutant to IC50 for Hepatitis C virus genotype 1b Con1 NS5B Cdelta21 polymerase; design: species or system Hepacivirus hominis
Hepatitis C virus [9] = experiment: Ratio of IC50 for Hepatitis C virus genotype 1b Con1 NS5B Cdelta21 polymerase thumb site 2 M423T mutant to IC50 for Hepatitis C virus genotype 1b Con1 NS5B Cdelta21 polymerase; design: species or system Hepacivirus hominis
Hepatitis C virus [10] = experiment: Ratio of IC50 for Hepatitis C virus genotype 1b Con1 NS5B Cdelta21 polymerase thumb site 1 P495L mutant to IC50 for Hepatitis C virus genotype 1b Con1 NS5B Cdelta21 polymerase; design: species or system Hepacivirus hominis
Hepacivirus hominis [11] = experiment: Ratio of IC50 for Hepatitis C virus subtype 1b BK NS5B Cdelta21 polymerase to IC50 for Hepatitis C virus genotype 1b Con1 NS5B Cdelta21 polymerase
Hepacivirus hominis [12] = experiment: Ratio of IC50 for Hepatitis C virus subtype 1a H77 NS5B Cdelta21 polymerase to IC50 for Hepatitis C virus genotype 1b Con1 NS5B Cdelta21 polymerase
[13] = system: Hepatitis C virus genotype 2; experiment: Inhibition of Hepatitis C virus genotype 2 NS5B Cdelta21 polymerase up to 10 uM
[14] = system: Hepatitis C virus genotype 3; experiment: Inhibition of Hepatitis C virus genotype 3 NS5B Cdelta21 polymerase up to 10 uM
[15] = system: Hepatitis C virus genotype 4; experiment: Inhibition of Hepatitis C virus genotype 4 NS5B Cdelta21 polymerase up to 10 uM
Hepatitis C virus [16] = experiment: Inhibition of Hepatitis C virus genotype 1b Con1 NS5B Cdelta21 polymerase-mediated RNA synthesis at initiation phase after 15 mins by primer extension assay; conditions: Hepacivirus hominis
Hepatitis C virus [17] = experiment: Inhibition of Hepatitis C virus genotype 1b Con1 NS5B Cdelta21 polymerase-mediated RNA synthesis at elongation phase after 22 hrs by single round elongation assay; conditions: Hepacivirus hominis
Method in brief: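 Single-cycle assay measuring elongation from NS5B enzyme–primer–template complexes that were preformed before elongation.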

| Structure (SMILES) | IC50 [1] [nM] | EC50 (Hepatitis C virus [2]) [nM] | CC50 at 72 h [3] [µM] | Ratio CC50/EC50 [4] | Ratio IC50 (Hepatitis C virus [5]) | Ratio IC50 (Hepatitis C virus [6]) | Ratio IC50 (Hepatitis C virus [7]) | Ratio IC50 (Hepatitis C virus [8]) | Ratio IC50 (Hepatitis C virus [9]) | Ratio IC50 (Hepatitis C virus [10]) | Ratio IC50 (Hepacivirus hominis [11]) | Ratio IC50 (Hepacivirus hominis [12]) | inhibition [13] | inhibition [14] | inhibition [15] | inhibition (Hepatitis C virus [16]) | inhibition (Hepatitis C virus [17]) |
| --- | --- | --- | --- | --- | --- | --- | --- | --- | --- | --- | --- | --- | --- | --- | --- | --- | --- |
| Cc1ncccc1C(=O)Nc1ccc(C(C)C)cc1N1CCN(c2ncnc3ccsc23)CC1 | 14 | 700 | 15 | >20 | 3 | >300 | 21 | 4 | 1 | 1 | 14 | 140 | inactive | inactive | inactive | Active | inactive |
| Cc1ncccc1C(=O)Nc1ccc(C(C)C)cc1N1CCN(c2ncnc3[nH]ccc23)CC1 | 32 | 3000 | > 10 |  | 4 | >300 | 27 | 8 | 1 | 1 | 27 | 270 | inactive | inactive | inactive |  |  |
| Cc1ncccc1C(=O)Nc1ccc(C(C)C)cc1N1CCN(c2cnccn2)CC1 | 520 | 2800 | 22 | 10 |  |  |  |  |  |  |  |  |  |  |  |  |  |
